The results in this text go back to article PMC7246176 (Nature chemical biology, 2020).

pIC50: −log10 of the molar value. Read-outs that look alike come from different tables or passages of the source.

A word on the pIC50: it is the negative decadic logarithm of the IC50, by convention in mol/L.

For assay [1], the target named is T1, DCLK1 (Homo sapiens, UniProt O15075).
T1 sequence (O15075 1-740): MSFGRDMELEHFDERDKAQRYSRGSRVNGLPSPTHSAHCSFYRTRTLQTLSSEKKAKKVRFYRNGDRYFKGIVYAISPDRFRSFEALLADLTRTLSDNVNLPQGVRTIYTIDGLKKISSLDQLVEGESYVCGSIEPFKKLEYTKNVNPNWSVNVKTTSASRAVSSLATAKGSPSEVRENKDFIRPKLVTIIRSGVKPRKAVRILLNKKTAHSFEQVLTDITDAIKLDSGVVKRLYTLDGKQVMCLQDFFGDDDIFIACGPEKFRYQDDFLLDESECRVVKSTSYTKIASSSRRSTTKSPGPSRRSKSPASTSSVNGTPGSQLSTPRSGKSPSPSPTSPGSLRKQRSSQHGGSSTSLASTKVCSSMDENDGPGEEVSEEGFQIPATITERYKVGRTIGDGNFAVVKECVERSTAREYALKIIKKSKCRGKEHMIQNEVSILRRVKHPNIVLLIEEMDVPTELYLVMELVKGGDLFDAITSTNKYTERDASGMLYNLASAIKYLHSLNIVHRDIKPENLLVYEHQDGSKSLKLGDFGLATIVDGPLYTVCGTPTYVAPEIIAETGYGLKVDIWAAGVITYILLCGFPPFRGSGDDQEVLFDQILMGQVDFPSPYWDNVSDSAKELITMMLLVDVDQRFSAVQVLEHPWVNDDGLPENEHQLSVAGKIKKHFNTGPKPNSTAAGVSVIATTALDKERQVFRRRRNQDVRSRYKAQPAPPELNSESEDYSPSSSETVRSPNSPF
In words: DCLK1 KINOMEscan binding assay.

The test system of the next assay is PANFR0172_T3. In words: Patient-derived pancreatic organoid viability, PANFR0172_T3. The conditions noted are these: read-out: PANFR0172_T3 3D organoid culture IC50. The assay is classed as cell-based, human. The method in brief: (§1)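 Patient-derived PDAC organoids were dissociated to single cells and plated at 1000 viable cells/well in complete organoid medium with 10% Matrigel, in ultra-low-attachment 384-well plates. After 24 h, compound was added by digital dispenser, then 7 days incubation. Read-out was CellTiter-Glo 3D luminescence after 1 h shaking at room temperature, normalized to DMSO wells for each culture.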

The target in assay [2] is T2, DCLK1-Nluc in HCT116 cells (Homo sapiens, UniProt O15075).
T2 sequence (O15075 1-729 isoform O15075-2): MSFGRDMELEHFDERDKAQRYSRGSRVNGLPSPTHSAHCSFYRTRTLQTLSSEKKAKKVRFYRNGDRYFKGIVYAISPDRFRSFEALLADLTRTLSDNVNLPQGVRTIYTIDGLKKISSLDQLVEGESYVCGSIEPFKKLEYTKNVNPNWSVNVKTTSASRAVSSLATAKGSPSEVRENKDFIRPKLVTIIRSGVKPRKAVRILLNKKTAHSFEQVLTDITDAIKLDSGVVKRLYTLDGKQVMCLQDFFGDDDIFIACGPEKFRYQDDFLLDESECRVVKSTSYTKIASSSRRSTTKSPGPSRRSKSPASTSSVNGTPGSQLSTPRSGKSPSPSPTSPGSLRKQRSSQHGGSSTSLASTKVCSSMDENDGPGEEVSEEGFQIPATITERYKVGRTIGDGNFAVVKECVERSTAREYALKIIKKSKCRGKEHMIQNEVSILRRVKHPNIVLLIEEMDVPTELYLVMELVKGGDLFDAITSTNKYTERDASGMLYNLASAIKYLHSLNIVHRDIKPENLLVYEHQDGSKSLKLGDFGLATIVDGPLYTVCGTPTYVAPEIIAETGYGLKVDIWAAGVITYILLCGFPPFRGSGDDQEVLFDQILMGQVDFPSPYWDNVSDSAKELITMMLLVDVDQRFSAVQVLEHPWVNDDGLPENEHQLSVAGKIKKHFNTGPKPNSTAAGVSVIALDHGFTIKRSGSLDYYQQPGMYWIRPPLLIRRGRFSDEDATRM
The experiment in a line: DCLK1 NanoBRET target engagement assay in HCT116 cells. Format: cell-based. For orientation: BRET reads energy transfer from a luciferase to a nearby fluorophore.

The test system of a further assay is PANFR0172_T2. In words: Patient-derived pancreatic organoid viability, PANFR0172_T2. The assay is classed as cell-based, human. The conditions noted are these: read-out: PANFR0172_T2 3D organoid culture IC50. The method in brief:
as §1

The next assay has as its target BRD4 (Homo sapiens, UniProt O60885). The experiment in a line: BRD4 AlphaScreen assay. Format: binding. On the technique in general: Bead proximity is the source of the signal in Alpha formats.
For assay [3], the target named is T3, DCLK2 (Homo sapiens, UniProt Q8N568).
T3 sequence (Q8N568 1-766): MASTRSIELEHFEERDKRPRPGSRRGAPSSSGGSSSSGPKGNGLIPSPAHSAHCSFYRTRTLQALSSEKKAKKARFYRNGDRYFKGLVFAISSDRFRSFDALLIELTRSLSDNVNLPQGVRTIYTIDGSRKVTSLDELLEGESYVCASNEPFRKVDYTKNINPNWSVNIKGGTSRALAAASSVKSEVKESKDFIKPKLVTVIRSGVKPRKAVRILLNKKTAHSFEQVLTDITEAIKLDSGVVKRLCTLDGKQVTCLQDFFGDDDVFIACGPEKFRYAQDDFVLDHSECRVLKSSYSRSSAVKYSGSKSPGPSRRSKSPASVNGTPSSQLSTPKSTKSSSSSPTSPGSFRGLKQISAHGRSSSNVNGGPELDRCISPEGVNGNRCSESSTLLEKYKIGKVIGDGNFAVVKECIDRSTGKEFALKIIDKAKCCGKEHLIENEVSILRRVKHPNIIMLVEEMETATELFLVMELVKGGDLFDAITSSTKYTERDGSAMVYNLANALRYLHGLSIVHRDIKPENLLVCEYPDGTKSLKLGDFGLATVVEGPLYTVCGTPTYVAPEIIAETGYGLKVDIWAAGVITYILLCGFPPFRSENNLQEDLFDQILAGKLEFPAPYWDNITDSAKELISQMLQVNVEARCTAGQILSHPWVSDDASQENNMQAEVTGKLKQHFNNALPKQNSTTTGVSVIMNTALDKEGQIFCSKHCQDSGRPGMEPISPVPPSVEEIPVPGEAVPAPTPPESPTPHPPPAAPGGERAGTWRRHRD
The experiment in a line: 33P-ATP DCLK2 kinase assay. The assay is classed as biochemical. In outline:
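Radiometric 33P-ATP assay run by a contract lab. […] Test compound in 12-point dose response, top concentration 10 μM. Values are the mean of n = 3 biologically independent samples.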

Assay [4] deals with T1, DCLK1. In words: 33P-ATP DCLK1 kinase assay. Format: biochemical. The note with it: ATP 50 μM (Km).
For assay [5], the target named is T3, DCLK2. The experiment in a line: DCLK2 KINOMEscan binding assay. In outline: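 KINOMEscan competition binding run by a contract lab. Test compound in 12-point dose response, top concentration 10 μM. Values are the mean of n = 2 biologically independent samples.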
[6] abbreviates: viability, 7 d, P.R. = partial response.

For the compound `COc1cc(N2CCN(C)CC2)ccc1Nc1ncc2c(n1)N(C)c1ccccc1C(=O)N2CC(F)(F)F` [DCLK1-IN-1], the pIC50 at DCLK1 [1] was 8.02; in the assay with PANFR0172_T3 (Homo sapiens, 168 h), 5.67; in assay [2], 6.55; in the assay on PANFR0172_T2 (Homo sapiens, 168 h), 6.06; against BRD4 it was less than 5.00; at DCLK2 [3], 6.99. The pIC50 was 7.24 at DCLK1 [4] (DCLK1 kinase assay IC50, 33P-ATP) and 7.51 on DCLK2 [5].

As for `CCOc1cc(N2CCC(O)CC2)ccc1Nc1ncc2c(n1)N(C)c1ccccc1C(=O)N2C` [XMD8-92], the pIC50 is 5.85 on DCLK1 [1] (read-out: DCLK1 binding assay IC50, KINOMEscan); less than 4.70 with PANFR0172_T3 (setting [6]); 5.94 in assay [2] (read-out: DCLK1 cellular assay IC50, nanoBRET, HCT116 cells); less than 4.70 in the assay on PANFR0172_T2 (setting [6]); 5.81 on BRD4 (read-out: BRD4 binding assay IC50, AlphaScreen, Table 1); 6.41 on DCLK2 [3] (read-out: DCLK2 kinase assay IC50, 33P-ATP, ATP 100 μM (Km)). Moreover, the pIC50 on DCLK1 [4] (read-out: DCLK1 kinase assay IC50, 33P-ATP) is 6.98; on DCLK2 [5] (read-out: DCLK2 binding assay IC50, KINOMEscan) it was 5.44.
